UPR CHOP act – activators of apoptotic arm of unfolded protein response (CHOP); activation, % at 10 µM; actives 0.34% (n = 330,000); CHO-CHOP luciferase reporter, UPR activation, luminescence; percent of tunicamycin response over DMSO baseline; AID 449763;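 active = at 10 µM dose, activation of 40% or more, normalized to positive control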;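 also: 100% = tunicamycin at 10 µg/mL and 0% = DMSO alone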
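assay system = CHO CHOP reporter cells | amount = 500 CHO-CHOP cells per well | buffer or medium = F12 with 10% FBS | incubation = 16-18 h cell attachment, then 6 h compound exposure, 37 °C | detection = luminescence read with Steady-Glo | read-out = percent activation relative to tunicamycin control | controls = tunicamycin high control, DMSO low control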
Mdm2 MdmX PPI – disrupts the human Mdm2-MdmX interaction; O15151+Q00987; SaOS-2 split-luciferase Mdm2/MdmX complementation, luminescence; inhibition, % at 8 µM; actives 3% (n = 330,000);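 active = inhibition of at least 50% at 8 µM in the primary screen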
Granule exo inh – lytic granule exocytosis inhibition; TALL-104 LAMP-1 surface exposure, flow cytometry; cells stimulated with thapsigargin and PMA; inhibition, % at 10 µM; actives 0.66% (n = 360,000); AID 651702;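 active = inhibition above about 55%, limit read from the data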
ABHD5 PLIN5 PPI – ABHD5-PLIN5 protein interaction inhibition. Q00G26+Q8WTS1. Split G. princeps luciferase complementation, luminescence, 4 h. inhibition, % at 4 µM. actives 0.78% (n = 360,000);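 active = inhibition above the mean inhibition across every tested compound plus 3 SD, cut at about 22% in these data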;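 also: 0% = DMSO only wells and the 100% control is not disclosed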
Target sequence (Q00G26 whole entry, looked up): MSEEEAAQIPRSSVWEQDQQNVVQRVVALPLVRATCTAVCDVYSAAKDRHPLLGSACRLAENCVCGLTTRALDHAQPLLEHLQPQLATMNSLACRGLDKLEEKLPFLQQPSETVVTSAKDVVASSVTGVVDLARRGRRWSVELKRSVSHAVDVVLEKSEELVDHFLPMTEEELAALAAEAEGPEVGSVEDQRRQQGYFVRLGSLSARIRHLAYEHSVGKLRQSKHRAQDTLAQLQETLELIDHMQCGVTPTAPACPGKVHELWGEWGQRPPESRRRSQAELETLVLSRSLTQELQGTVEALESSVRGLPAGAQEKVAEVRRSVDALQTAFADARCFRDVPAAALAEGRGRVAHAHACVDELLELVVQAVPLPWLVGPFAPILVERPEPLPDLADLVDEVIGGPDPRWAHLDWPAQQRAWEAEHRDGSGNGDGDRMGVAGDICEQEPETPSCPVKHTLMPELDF
Target sequence (Q8WTS1 whole entry, looked up): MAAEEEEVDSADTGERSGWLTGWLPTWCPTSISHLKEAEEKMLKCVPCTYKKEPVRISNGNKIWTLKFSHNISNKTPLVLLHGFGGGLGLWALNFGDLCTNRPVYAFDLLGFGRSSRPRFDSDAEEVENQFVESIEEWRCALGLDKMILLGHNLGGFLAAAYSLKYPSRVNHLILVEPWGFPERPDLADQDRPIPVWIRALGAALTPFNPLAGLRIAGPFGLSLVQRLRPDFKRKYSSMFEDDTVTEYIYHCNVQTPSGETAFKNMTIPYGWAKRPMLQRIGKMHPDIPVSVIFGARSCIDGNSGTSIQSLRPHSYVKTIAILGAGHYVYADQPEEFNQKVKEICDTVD
XBP1 UPR activ – adaptive UPR (XBP1) activation | activation, % at 20 µM | AID 463104 | actives 0.33% (n = 330,000) | CHO-XBP1 luciferase reporter, IRE1-XBP1 UPR activation, luminescence; percent of tunicamycin response, DMSO as zero;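 active = versus positive control, 20 µM dose yields 30% or more activation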;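 also: 100% = tunicamycin at 10 µg/mL and 0% = DMSO only wells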
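Material: CHO-XBP1 cells stably carrying IRE1-XBP1-driven luciferase reporter | Medium: F12 with 10% serum | Compound dosing: 20 µM single concentration, DMSO 1% | Incubation: Overnight seeding at 37 °C, 6 h compound treatment at 37 °C | Detection: Steady-Glo luminescence read | Read-out basis: % activation of reporter signal versus tunicamycin and DMSO controls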
Mdm2-MdmX conf – human Mdm2/MdmX binding inhibition, confirmed; shares compounds with Mdm2 MdmX PPI; luminescent assay; inhibition, % at 8 µM; actives 55% (n = 10,000); AID 489028; in the data active = inhibition above about 40%
FLuc counter – counter-screen for Mdm2/MdmX inhibitors: full-length luciferase. actives 77% (n = 6,200). shares compounds with Mdm2 MdmX PPI. SaOS-2 full-length luciferase counterscreen, luminescence. inhibition, % at 8 µM;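 active = mean inhibition at 8 µM reaching about 37%, which flags the compound as non-specific, limit read from the data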;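 also: p53-null SaOS-2 cells with luciferase driven by a doxycycline-inducible promoter; compound on cells about two nights before reading with doxycycline added after day one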
* marks the source's active call; other numbers are inactive results; / = not tested or not shown. This is a sample that favours compounds with a hit; in the whole collection about 4% have one here.

SMILES | UPR CHOP act | Mdm2 MdmX PPI | Granule exo inh | ABHD5 PLIN5 PPI | XBP1 UPR activ | Mdm2-MdmX conf | FLuc counter
COc1cc(C)ccc1OCCCCNCc1ccccc1 | 1 | -2 | 8 | 8 | -4 | / | /
O=C(N1CCN(c2ccccn2)CC1)N1c2ccccc2Sc2ccccc21 | 1 | 79* | 51 | -7 | 8 | 68* | 78*
CN1C(=O)N(C)c2cccc3cccc1c23 | 1 | 4 | -3 | -1 | -3 | / | /
COC(=O)c1c(NC(=O)CN2CCC3(O)CCCCC3C2c2ccc(F)cc2)sc(C)c1C (configuration not stated) | 2 | 53* | -2 | 1 | -1 | 27 | /
O=C1NNC(c2ccccc2)=N/C1=C\c1ccco1 | 0 | 21 | -8 | 6 | 2 | / | /
COc1cc(OC)cc(-c2c(C#Cc3ccsc3)c3cc(-c4cccc5[nH]ccc45)ccc3n2C)c1 | -1 | 44 | -1 | 8 | -4 | / | /
C=CCn1cc(/C=C/c2cc[n+](C)cc2)c2ccccc21 | 1 | 65* | -2 | 7 | -4 | 42* | 76*
O=C(O)CCCCCCCCc1cn(CC2CCCCC2)nn1 | -1 | -10 | 8 | 14 | -1 | / | /
O=Cc1ccccc1OCCOc1ccccc1C=O | 9 | 51* | 6 | 5 | 22 | 43* | 91*
Cc1ccc(NC(=S)NC(=O)c2ccc(F)cc2)cc1S(=O)(=O)Nc1cccc(Cl)c1 | -2 | 67* | 22 | 1 | -1 | 54* | 108*
COc1cc(CN2CCN(Cc3ccco3)CC2)cc(OC)c1 | -1 | 8 | -3 | 8 | -1 | / | /
CC1(C)CCc2cc(-c3ccnc(=S)[nH]3)ccc2O1 | 2 | -2 | -4 | -4 | -3 | / | /
COc1ccc(-c2c(C#Cc3ccsc3)c3cc(Br)ccc3n2C)cc1 | -1 | 0 | -1 | 1 | 0 | / | /
Cc1c(CCOC(=O)c2ccccc2)sc[n+]1Cc1ccccc1 | 1 | 1 | 8 | -2 | 1 | / | /
Cc1ccc(Cn2c(=N)n(CC(O)COc3ccccc3)c3ccccc32)cc1 (configuration not stated) | 0 | 69* | 2 | 7 | 1 | 76* | 62*
COC(=O)c1cccc(Nc2c3c(nc4ccccc24)CCC3)c1 | 3 | 64* | 36 | 2 | 3 | 68* | 63*
CC(=O)c1ccc(Nc2c3c(nc4ccccc24)CCCC3)cc1 | -2 | 45 | 1 | 4 | -2 | / | /
N/C(=N\OC(=O)c1cccc(Cn2cc(C(F)(F)F)ccc2=O)c1)c1ccc(Cl)cc1 | 0 | 76* | -20 | 2 | 2 | 47* | 83*
COc1cccc(NC(=O)CSc2nc3ccccc3nc2N2CCCC2)c1 | 5 | 64* | 0 | 9 | 1 | 3 | /
O=C(CSc1nnc(-c2cccnc2)n1-c1ccccc1)Nc1ccccc1 | 1 | 50* | -4 | -1 | 8 | 17 | /
Fc1ccc(Nc2nc(N3CCOCC3)c3ccccc3n2)cc1 | -5 | 52* | 1 | 0 | 3 | 29 | /
O=C(CCl)Nc1cccc(Oc2ccccc2)c1 | 7 | 94* | 0 | 2 | -5 | 21 | /
CCc1c(C)sc(NC(=O)CSc2nc3c(c(C(F)(F)F)n2)CCc2ccccc2-3)c1C#N | 1 | 75* | -2 | 7 | 5 | 17 | /
COc1ccc(/C=N/NC(=O)c2nc(-c3ccccc3)cc(-c3ccccc3)n2)cc1O | 20 | 56* | 1 | 6 | 23 | 33 | 121*
COc1ccc(NC(=O)CN(C)C(=O)c2sc3ccccc3c2Cl)cc1 | 0 | -13 | 3 | 5 | -2 | / | /
SMILES | UPR CHOP act | Mdm2 MdmX PPI | Granule exo inh | ABHD5 PLIN5 PPI | XBP1 UPR activ | Mdm2-MdmX conf | FLuc counter
Cc1ccc2sc(N(CCCN(C)C)C(=O)c3ccc(S(=O)(=O)N4CCc5ccccc5C4)cc3)nc2c1C | 13 | 98* | 51 | 15 | 12 | 75* | 51*
CC(Oc1ccccc1)C(=O)NNC(=O)c1ccccn1 (configuration not stated) | 0 | 34 | 33 | 3 | -2 | / | /
CCOc1cc(CNc2ccc3c(c2)OCCO3)cc(Br)c1OCC | -3 | 73* | 12 | -7 | -3 | 70* | 62*
Cc1ccc(CSc2nccc(-c3c(C)nc4ccccn34)n2)cc1 | 1 | 66* | 2 | -3 | 1 | 46* | 53*
Cc1ccnc(NC(=O)CCCOc2cc(=O)n(C)c3ccccc23)c1 | -3 | 75* | 1 | 0 | -1 | 84* | 117*
COc1ccccc1N1CCN(c2ccnc3cc(Cl)ccc23)CC1 | 0 | 56* | 8 | 4 | 8 | 64* | 55*
COc1cccc(NC(=O)c2ccc(NCCCN3CC(C)CC(C)C3)c([N+](=O)[O-])c2)c1 (configuration not stated) | / | / | 19 | 6 | / | / | /
CCN1CCN(CCCN(Cc2ccco2)C(=S)Nc2ccc(Cl)cc2)CC1 | -1 | 2 | 0 | 3 | -2 | / | /
O=C(Nc1cc(Cl)ccc1Cl)c1cc(-c2ccco2)on1 | 4 | 62* | -5 | 8 | 3 | 12 | /
Cc1cc(-n2c(SCC(=O)NCc3cccs3)nc3n[nH]c(C)c3c2=N)ccc1Cl | 7 | 66* | 2 | 11 | 9 | 12 | /
Cc1ccc(NC(=O)Nc2nnc(-c3ccncc3)s2)cc1C | 1 | 94* | 21 | -4 | 3 | 56* | 23
Cc1ccc(C(=O)COC(=O)C(C)N2C(=O)C3C4CCC(C4)C3C2=O)cc1C (configuration not stated) | 0 | 19 | -1 | 3 | -4 | / | /
O=C(CSc1nc2c(c(C(F)(F)F)n1)CCc1ccccc1-2)NCc1ccco1 | 0 | 20 | -2 | -1 | 0 | / | /
Cn1nc(C(F)(F)F)c(C#N)c1N1CCN(c2ccc(F)cc2)CC1 | -3 | 56* | -4 | -5 | 3 | 20 | /
O=C(O)CC(Cc1ccccc1)c1ccc2c(c1)OCO2 (configuration not stated) | 1 | 7 | -4 | -6 | 2 | / | /

Screens: PubChem, several laboratories
